Test results as given in PMC7509213 (iScience, 2020).
Where two headings read alike, the source gives them in different places.

Legend:
[1] = system: RPB1 subunit of RNAPII; test: RPB1 degradation in PC3 cells under hypoxia; format: cell-based, human; conditions: PC3, 10 μM, 1% O2
[2] = system: PC3 cells; test: PC3 proliferation under hypoxia or normoxia; format: cell-based, human; conditions: for IC50: Homo sapiens, PC-3, 48 h
Method in brief: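 PC3 cells seeded at 5,000/well and held at 1% O2 in a humidified chamber at 37°C for 48 h (normoxia 20% O2) before 48 h exposure to test compound. A 1 μCi [3H]-thymidine pulse per well was given for 6 h, then cells were harvested onto glass-fibre filters for scintillation counting. Proliferation is relative to DMSO, mean ± SEM, n = 3, and IC50 values were derived from these curves.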

[3] = system: RPB1 subunit of RNAPII; test: RPB1 degradation in HeLa cells; format: cell-based, human
[4] = target: T1, XPB (Homo sapiens, UniProt P19447); test: XPB degradation in cells; format: cell-based; conditions: 10 μM, western blot
T1 sequence (P19447 1-782): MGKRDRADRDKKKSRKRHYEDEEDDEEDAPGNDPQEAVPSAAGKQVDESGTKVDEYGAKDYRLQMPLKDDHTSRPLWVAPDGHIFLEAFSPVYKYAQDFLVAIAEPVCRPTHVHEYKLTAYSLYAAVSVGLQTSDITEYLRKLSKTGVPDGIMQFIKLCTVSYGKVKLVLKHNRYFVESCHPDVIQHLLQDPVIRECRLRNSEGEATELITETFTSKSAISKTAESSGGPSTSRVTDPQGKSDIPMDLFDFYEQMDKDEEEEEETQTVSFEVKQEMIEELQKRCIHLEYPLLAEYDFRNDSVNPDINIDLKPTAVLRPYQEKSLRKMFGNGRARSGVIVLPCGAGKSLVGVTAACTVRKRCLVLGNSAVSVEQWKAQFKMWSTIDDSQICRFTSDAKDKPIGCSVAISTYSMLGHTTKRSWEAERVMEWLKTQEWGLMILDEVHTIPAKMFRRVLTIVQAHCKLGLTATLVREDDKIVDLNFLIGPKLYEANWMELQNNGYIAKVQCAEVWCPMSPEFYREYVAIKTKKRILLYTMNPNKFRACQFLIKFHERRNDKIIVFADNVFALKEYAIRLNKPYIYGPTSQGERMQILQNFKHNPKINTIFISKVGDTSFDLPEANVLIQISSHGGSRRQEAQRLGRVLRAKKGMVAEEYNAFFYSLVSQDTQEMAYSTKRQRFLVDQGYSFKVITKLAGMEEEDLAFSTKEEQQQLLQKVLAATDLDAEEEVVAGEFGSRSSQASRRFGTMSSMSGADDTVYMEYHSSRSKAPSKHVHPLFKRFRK

[5] = target: TFIIH (Homo sapiens, UniProt P19447); test: DNA-dependent ATPase activity assay of purified TFIIH; format: biochemical; conditions: 200 nM
Method in brief: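 Purified TFIIH, DNA-dependent ATPase assay. It was started with TFIIH, run for 2 h, and stopped with EDTA. Mixture was spotted on PEI-cellulose TLC and developed in 0.5 M LiCl/1 M HCOOH. Released 32Pi was quantified by phosphorimaging relative to DMSO, mean ± SE, n = 3.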

[6] = lethal case dosed with 18 mg/m^2 F60008; ref Kitzen et al., 2009; cited from earlier work
[7] = system: RPB1 subunit of RNAPII; test: RPB1 degradation in C342T XPB knock-in cells; format: cell-based, human; conditions: 1μM

## O=C(Oc1cccc(F)c1OC(=O)c1cccc(O)c1)c1cccc(O)c1 [WZB117, 2-Fluoro-6-(m-hydroxybenzoyloxy) phenyl m-hydroxybenzoate]
[1]
  effect on RNAPII degradation triggered by 3 μM G-2 and hypoxia: antagonizes

## COc1cccc2c1C(=O)c1c(O)c3c(c(O)c1C2=O)C[C@@](O)(C(=O)CO)C[C@@H]3O[C@H]1C[C@H](N)[C@H](O)[C@H](C)O1 [doxorubicin]
[2]; PC3, 1% O2 vs 20% O2
  potency under hypoxia versus normoxia: decreased

## CC(=O)S[C@@H]1CC2=CC(=O)CC[C@]2(C)[C@H]2CC[C@@]3(C)[C@@H](CC[C@@]34CCC(=O)O4)[C@H]12 [spironolactone]
[3]; 10 μM SP combined with 1 μM G-2
  effect on RPB1 degradation induced by G-2: rescued RPB1 from degradation
[3]; HeLa, 10 μM
  stability of RPB1: no effect
[4]
  degradation of XPB: caused degradation of the majority of XPB

## CC(C)[C@]12O[C@H]1[C@@H]1O[C@]13[C@]1(O[C@H]1C[C@H]1C4=C(CC[C@@]13C)C(=O)OC4)[C@@H]2O [triptolide, (1S,2S,4S,5S,7R,8R,9S,11S,13S)-8-hydroxy-1-methyl-7-propan-2-yl-3,6,10,16 tetraoxaheptacyclo[11.7.0.0^2,4.0^2,9.0^5,7.0^9,11.0^14,18] icos-14(18)-en-17-one]
[5]
  ATPase activity of TFIIH: nearly completely inhibited
[2]; read-out: IC50, PC3 proliferation under hypoxia
  IC50: 1.5 nM
[2]; read-out: IC50, PC3 proliferation under normoxia
  IC50: 4.5 nM
[2]; PC3, hypoxia vs normoxia
  fold enhancement of anti-proliferative effect (IC50) during hypoxia: three-fold
[2]; hypoxic PC3 cells
  effect size during hypoxia: 0.71
[6]
  Maximum serum levels: 58.5 ng/mL

## α-amanitin
[7]
  degradation of Rpb1 in C342T XPB isogenic cell line: induced the degradation of Rpb1
